Reference: ChEMBL document CHEMBL1795304, “Synthesis, antitumor and antimicrobial activities of 4-(4-chlorophenyl)-3-cyano-2-(β-O-glycosyloxy)-6-(thien-2-yl)-nicotinonitrile” (2011)

Assays:
Format in all cases: functional
MCF7 [1] = assay: Cytotoxicity against human MCF7 cells assessed as inhibition of cell viability at 100 ug/mL after 48 hrs by MTT assay; conditions: MCF7, 48 h
How it was run: (§1)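 MCF7 cells kept in DMEM with 10% FBS, 2 mM L-glutamine and antibiotics at 37 °C, 5% CO2. Cells plated at 0.5 × 10⁵ per well in serum-free medium and exposed for 48 h to DMSO-dissolved compound (25, 50, 100 µg/mL). MTT then added for 4 h and formazan dissolved in acidified isopropanol. Absorbance read at 570 nm in triplicate, expressed as % viability versus untreated cells.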

MCF7 [2] = assay: Cytotoxicity against human MCF7 cells assessed as inhibition of cell viability at 25 ug/mL after 48 hrs by MTT assay; conditions: MCF7, 48 h; how it was run: as §1
MCF7 [3] = assay: Cytotoxicity against human MCF7 cells assessed as inhibition of cell viability at 50 ug/mL after 48 hrs by MTT assay; conditions: MCF7, 48 h; how it was run: as §1
Escherichia coli = assay: Antimicrobial activity against Escherichia coli at 1 ug/mL after 48 hrs by cup plate agar diffusion method; conditions: read-out: IZ
How it was run: (§2)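 Cup plate agar diffusion. Compounds dissolved in DMSO at 1 µg/mL. Plates incubated 48 h at 37 °C, then inhibition zone diameter measured in mm. DMSO served as solvent control and ampicillin as reference.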

Pseudomonas aeruginosa = assay: Antimicrobial activity against Pseudomonas aeruginosa at 1 ug/mL after 48 hrs by cup plate agar diffusion method; conditions: read-out: IZ; how it was run: as §2
Bacillus subtilis = assay: Antimicrobial activity against Bacillus subtilis at 1 ug/mL after 48 hrs by cup plate agar diffusion method; conditions: read-out: IZ; how it was run: as §2
Staphylococcus aureus = assay: Antimicrobial activity against Staphylococcus aureus at 1 ug/mL after 48 hrs by cup plate agar diffusion method; conditions: read-out: IZ; how it was run: as §2

Structure (SMILES) | inhibition at 100 µg/mL (MCF7 [1]) [%] | inhibition at 25 µg/mL (MCF7 [2]) [%] | inhibition at 50 µg/mL (MCF7 [3]) [%] | zone of inhibition at 1 µg/mL (Escherichia coli) [mm] | zone of inhibition at 1 µg/mL (Pseudomonas aeruginosa) [mm] | zone of inhibition at 1 µg/mL (Bacillus subtilis) [mm] | zone of inhibition at 1 µg/mL (Staphylococcus aureus) [mm]
COc1cccc2c1C(=O)c1c(O)c3c(c(O)c1C2=O)C[C@@](O)(C(=O)CO)C[C@@H]3O[C@H]1C[C@H](N)[C@H](O)[C@H](C)O1 [DOXORUBICIN] | 50 | 6 | 15 |  |  |  | 
N#Cc1c(-c2ccc(Cl)cc2)cc(-c2cccs2)nc1O[C@@H]1O[C@H](CO)[C@@H](O)[C@H]1O | 0 | 0 | 0 | 6 | 28 | 7 | 10
CC(=O)OC[C@H]1O[C@@H](Oc2nc(-c3cccs3)cc(-c3ccc(Cl)cc3)c2C#N)[C@H](OC(C)=O)[C@H]1OC(C)=O | 8 | 0 | 0 |  |  |  | 
CC1(C)S[C@@H]2[C@H](NC(=O)[C@H](N)c3ccccc3)C(=O)N2[C@H]1C(=O)O [AMPICILLIN] |  |  |  | 2 | 23 | 6 | 7
N#Cc1c(-c2ccc(Cl)cc2)cc(-c2cccs2)nc1O[C@@H]1O[C@H](CO)[C@@H](O)[C@H](O)[C@H]1O | 0 | 0 | 0 | 0 | 0 | 1 | 3
N#Cc1c(-c2ccc(Cl)cc2)cc(-c2cccs2)nc1O[C@@H]1O[C@H](CO)[C@@H](O[C@@H]2O[C@H](CO)[C@H](O)[C@H](O)[C@H]2O)[C@H](O)[C@H]1O |  |  |  | 0 | 10 | 3 | 5
CC(=O)OC[C@H]1O[C@@H](Oc2nc(-c3cccs3)cc(-c3ccc(Cl)cc3)c2C#N)[C@H](OC(C)=O)[C@@H](OC(C)=O)[C@H]1OC(C)=O | 20 | 0 | 5 | 5 | 26 | 10 | 12
CC(=O)OC[C@H]1O[C@@H](Oc2nc(-c3cccs3)cc(-c3ccc(Cl)cc3)c2C#N)[C@H](OC(C)=O)[C@@H]1OC(C)=O | 12 | 2 | 7 | 3 | 25 | 8 | 9
N#Cc1c(-c2ccc(Cl)cc2)cc(-c2cccs2)nc1O[C@@H]1O[C@H](CO)[C@H](O)[C@H]1O |  |  |  | 2 | 9 | 3.5 | 3
N#Cc1c(-c2ccc(Cl)cc2)cc(-c2cccs2)nc1O[C@@H]1O[C@H](CO)[C@H](O)[C@H](O)[C@H]1O |  |  |  | 0 | 0 | 0 | 0
O=c1[nH]cc(F)c(=O)[nH]1 [FLUOROURACIL] | 7 | 0 | 0 |  |  |  | 
CC(=O)OC[C@H]1O[C@@H](O[C@H]2[C@H](OC(C)=O)[C@@H](OC(C)=O)[C@H](Oc3nc(-c4cccs4)cc(-c4ccc(Cl)cc4)c3C#N)O[C@@H]2COC(C)=O)[C@H](OC(C)=O)[C@@H](OC(C)=O)[C@H]1OC(C)=O | 10 | 0 | 5 |  |  |  | 
CC(=O)OC[C@H]1O[C@@H](Oc2nc(-c3cccs3)cc(-c3ccc(Cl)cc3)c2C#N)[C@H](OC(C)=O)[C@@H](OC(C)=O)[C@@H]1OC(C)=O | 10 | 0 | 5 | 3 | 13 | 11 | 8
